{"source": "ChEMBL document CHEMBL4706601", "about": "“The endocannabinoid system dual-target ligand N-cycloheptyl-1,2-dihydro-5-bromo-1-(4-fluorobenzyl)-6-methyl-2-oxo-pyridine-3-carboxamide improves disease severity in a mouse model of multiple sclerosis” (Eur J Med Chem, 2020)", "note": "pEC50, pIC50, pKi: −log10 of the molar value. Active and inactive are the calls of the source.", "data": [{"biological_target": "Cannabinoid receptor 1 (Rattus norvegicus) (UniProt P20272)", "sequence (P20272 whole entry)": "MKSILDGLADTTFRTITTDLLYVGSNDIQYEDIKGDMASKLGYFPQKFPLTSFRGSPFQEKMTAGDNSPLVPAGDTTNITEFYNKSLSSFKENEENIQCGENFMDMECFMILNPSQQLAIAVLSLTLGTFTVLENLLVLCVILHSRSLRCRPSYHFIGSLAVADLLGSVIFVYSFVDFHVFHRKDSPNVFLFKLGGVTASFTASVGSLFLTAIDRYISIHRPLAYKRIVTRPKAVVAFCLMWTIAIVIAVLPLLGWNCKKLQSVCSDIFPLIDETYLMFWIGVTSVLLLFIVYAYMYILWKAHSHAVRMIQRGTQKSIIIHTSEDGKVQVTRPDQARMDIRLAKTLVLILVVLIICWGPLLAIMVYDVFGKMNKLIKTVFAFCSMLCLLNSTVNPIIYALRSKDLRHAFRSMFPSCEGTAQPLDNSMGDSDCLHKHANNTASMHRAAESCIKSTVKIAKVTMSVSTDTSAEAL", "experiment": "Agonist activity at CB1R in Sprague-Dawley rat hippocampal synaptosomes assessed as inhibition of 4-AP evoked glutamate release at 10 uM preincubated for 8 mins followed by 4-AP addition in presence of 1 uM CB2R antagonist, SR144528 by HPLC analysis", "type": "subcellular", "conditions": "Hippocampus, filed as agonist", "method_in_brief": "(§1)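 Rat (male Sprague Dawley, 200-250 g) hippocampal synaptosomes from Percoll gradient, superfused at 37 °C (0.5 ml/min); 4-AP 600 μM for 2 min. Compounds and antagonists (SR141716A, SR144528, 1 μM) added 8 min before 4-AP and kept during it; basal effects tested by 2-min exposure alone. Endogenous glutamate by HPLC as pmol/mg protein; overflow = stimulated minus basal in control chambers; n = 3–9, triplicate.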", "values": [{"smiles": "CCCCC/C=C\\C/C=C\\C/C=C\\C/C=C\\CCCC(=O)NCCCl", "Activity": "Active"}]}, {"biological_target": "T1, Cannabinoid receptor 1 (Homo sapiens, UniProt P21554)", "T1 sequence (P21554 whole entry)": "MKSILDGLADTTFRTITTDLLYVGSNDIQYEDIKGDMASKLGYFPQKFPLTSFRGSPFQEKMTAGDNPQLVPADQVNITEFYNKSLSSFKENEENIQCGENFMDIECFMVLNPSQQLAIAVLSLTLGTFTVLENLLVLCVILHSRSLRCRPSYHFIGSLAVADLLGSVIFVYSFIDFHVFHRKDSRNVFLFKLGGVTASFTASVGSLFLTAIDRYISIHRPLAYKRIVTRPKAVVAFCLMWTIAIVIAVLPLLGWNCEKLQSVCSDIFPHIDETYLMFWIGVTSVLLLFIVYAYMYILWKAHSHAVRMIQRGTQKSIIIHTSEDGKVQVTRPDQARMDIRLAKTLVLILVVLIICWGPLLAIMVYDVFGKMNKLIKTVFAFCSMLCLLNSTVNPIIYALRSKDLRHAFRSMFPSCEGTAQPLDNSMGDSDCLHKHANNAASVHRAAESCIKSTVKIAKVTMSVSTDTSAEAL", "experiment": "Antagonist activity at human CB1R expressed in CHO cell membranes preincubated for 30 mins followed by GTPgammaS addition and measured after 90 mins by [35S]GTPgammaS assay", "type": "functional, Membrane", "conditions": "not given", "method_in_brief": "(§2)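 In-house CHO membranes expressing hCB1 or hCB2 (10 µg) in 50 mM Tris-HCl, 3 mM MgCl2, 0.2 mM EDTA, 100 mM NaCl, 0.5% fatty-acid-free BSA, pH 7.4, with 10 μM GDP and 0.1 nM [35S]GTPγS. Incubated 90 min at 30 °C; antagonist pre-incubated 30 min. Nonspecific binding with 10 μM GTPγS; bound label by filtration and counting; ≥3 experiments in triplicate.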", "values": [{"smiles": "Cc1c(-c2ccccc2)cc(C(=O)NC2CCCCCC2)c(=O)n1Cc1ccc(F)cc1", "pEC50": 9.44}]}, {"biological_target": "T2, Cannabinoid receptor 2 (Homo sapiens, UniProt P34972)", "T2 sequence (P34972 whole entry)": "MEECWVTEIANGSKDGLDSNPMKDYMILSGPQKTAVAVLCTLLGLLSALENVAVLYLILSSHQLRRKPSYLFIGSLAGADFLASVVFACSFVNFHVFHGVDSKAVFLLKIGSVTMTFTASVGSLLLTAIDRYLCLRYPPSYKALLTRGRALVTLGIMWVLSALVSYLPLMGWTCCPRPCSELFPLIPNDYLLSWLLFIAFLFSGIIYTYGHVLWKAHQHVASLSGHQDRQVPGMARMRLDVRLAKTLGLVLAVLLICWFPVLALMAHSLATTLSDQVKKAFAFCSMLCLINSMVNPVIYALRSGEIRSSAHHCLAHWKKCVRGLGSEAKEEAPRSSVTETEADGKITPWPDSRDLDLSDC", "experiment": "Displacement of [3H]CP55940 from recombinant human CB2R expressed in CHO cell membranes incubated for 90 mins", "set-up": "species or system Membrane", "conditions": "not given", "values": [{"smiles": "Cc1nc(OCc2ccc(F)cc2)c(C(=O)NC2CCCCCC2)cc1-c1ccc(F)cc1", "pKi": 6.27}, {"smiles": "Cc1c(-c2ccccc2)cc(C(=O)NC2CCCCCC2)c(=O)n1Cc1ccc(F)cc1", "pKi": 8.24}]}, {"biological_target": "T3, Monoglyceride lipase (Homo sapiens, UniProt Q99685)", "T3 sequence (Q99685 whole entry)": "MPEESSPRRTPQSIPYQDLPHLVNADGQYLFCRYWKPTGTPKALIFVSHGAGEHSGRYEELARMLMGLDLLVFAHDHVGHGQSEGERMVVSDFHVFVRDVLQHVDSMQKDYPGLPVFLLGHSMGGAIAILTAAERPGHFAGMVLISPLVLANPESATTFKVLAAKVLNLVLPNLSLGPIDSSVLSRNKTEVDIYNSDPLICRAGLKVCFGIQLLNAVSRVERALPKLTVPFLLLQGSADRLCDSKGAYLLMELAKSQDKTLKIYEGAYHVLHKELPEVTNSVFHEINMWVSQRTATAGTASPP", "experiment": "Inhibition of MAGL in human U937 cells using [glycerol-1,2,3-3H]2-OG as substrate preincubated for 15 mins followed by substrate addition and measured after 15 mins by liquid scintillation spectroscopy", "type": "cell-based, U-937", "conditions": "not given", "method_in_brief": "(§3)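 Intact U937 cells, 10^6 per condition, pre-incubated with compound 15 min at 37 °C with shaking (screen at 10 μM; full curves for hits). Substrate: 1 μM AEA with 1 nM [3H]AEA (FAAH) or 10 μM 2-OG with 5 nM [3H]2-OG (MAGL), 15 min at 37 °C. Stopped with CHCl3:MeOH 1:1, aqueous tritium counted; mean ± SD, ≥3 experiments in triplicate.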", "values": [{"smiles": "Cc1nc(OCc2ccc(F)cc2)c(C(=O)NC2CCCCCC2)cc1-c1ccc(F)cc1", "pIC50": "< 5.00"}, {"smiles": "Cc1c(-c2ccccc2)cc(C(=O)NC2CCCCCC2)c(=O)n1Cc1ccc(F)cc1", "pIC50": "< 5.00"}]}, {"biological_target": "T4, Lysophosphatidylserine lipase ABHD12 (Homo sapiens, UniProt Q8N2K0)", "T4 sequence (Q8N2K0 whole entry)": "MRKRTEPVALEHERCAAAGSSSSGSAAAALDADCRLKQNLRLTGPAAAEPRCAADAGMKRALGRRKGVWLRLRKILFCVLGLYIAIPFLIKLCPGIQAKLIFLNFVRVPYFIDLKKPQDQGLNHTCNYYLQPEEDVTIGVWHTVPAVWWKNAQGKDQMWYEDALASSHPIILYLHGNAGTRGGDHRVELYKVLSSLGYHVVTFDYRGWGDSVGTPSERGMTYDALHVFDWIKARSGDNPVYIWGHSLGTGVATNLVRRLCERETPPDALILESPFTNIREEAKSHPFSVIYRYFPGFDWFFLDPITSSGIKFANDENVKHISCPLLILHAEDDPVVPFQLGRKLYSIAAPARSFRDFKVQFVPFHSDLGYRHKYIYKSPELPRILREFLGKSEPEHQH", "experiment": "Inhibition of human ABHD12 expressed in HEK293 cells using 2-OG as substrate preincubated for 30 mins followed by substrate addition and measured after 5 mins by liquid scintillation spectroscopy", "type": "cell-based", "conditions": "not given", "method_in_brief": "(§4)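 Homogenates (40 µg) from HEK293 stably expressing hABHD6 or hABHD12 pre-incubated with compound 30 min at 37 °C in […], 0.1% BSA, pH 7.6; then 10 μM 2-OG for 5 min at 37 °C. Aqueous phase tritium counted after CHCl3:MeOH stop; no-enzyme blanks and non-transfected HEK293 hydrolysis subtracted. Controls WWL70 10 μM, THL 20 μM.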", "values": [{"smiles": "Cc1nc(OCc2ccc(F)cc2)c(C(=O)NC2CCCCCC2)cc1-c1ccc(F)cc1", "pIC50": "< 5.00"}, {"smiles": "Cc1c(-c2ccccc2)cc(C(=O)NC2CCCCCC2)c(=O)n1Cc1ccc(F)cc1", "pIC50": "< 5.00"}]}, {"biological_target": "T2, Cannabinoid receptor 2", "experiment": "Inverse agonist activity at human CB2R expressed in CHO cell membranes after 90 mins by [35S]GTPgammaS assay", "type": "functional, Membrane", "conditions": "not given", "method_in_brief": "as §2", "values": [{"smiles": "Cc1c(-c2ccccc2)cc(C(=O)NC2CCCCCC2)c(=O)n1Cc1ccc(F)cc1", "pEC50": 7.77}]}, {"biological_target": "T5, Monoacylglycerol lipase ABHD6 (Homo sapiens, UniProt Q9BV23)", "T5 sequence (Q9BV23 whole entry)": "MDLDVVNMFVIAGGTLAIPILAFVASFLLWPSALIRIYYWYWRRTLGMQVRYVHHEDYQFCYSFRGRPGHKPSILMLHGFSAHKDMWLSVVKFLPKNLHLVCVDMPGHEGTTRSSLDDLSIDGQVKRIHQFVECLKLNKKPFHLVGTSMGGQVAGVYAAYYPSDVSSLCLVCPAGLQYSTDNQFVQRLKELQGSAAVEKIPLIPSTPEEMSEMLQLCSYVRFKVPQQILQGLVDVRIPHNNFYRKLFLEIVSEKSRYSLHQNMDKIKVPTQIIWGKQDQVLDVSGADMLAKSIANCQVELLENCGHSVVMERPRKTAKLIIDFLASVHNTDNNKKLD", "experiment": "Inhibition of human ABHD6 expressed in HEK293 cells using 2-OG as substrate preincubated for 30 mins followed by substrate addition and measured after 5 mins by liquid scintillation spectroscopy", "type": "cell-based", "conditions": "not given", "method_in_brief": "as §4", "values": [{"smiles": "Cc1nc(OCc2ccc(F)cc2)c(C(=O)NC2CCCCCC2)cc1-c1ccc(F)cc1", "pIC50": "< 5.00"}, {"smiles": "Cc1c(-c2ccccc2)cc(C(=O)NC2CCCCCC2)c(=O)n1Cc1ccc(F)cc1", "pIC50": "< 5.00"}]}, {"test_system": "Mus musculus", "experiment": "In vivo agonist activity at CB1R in BALB/c mouse assessed as induction of analgesia at 5 mg/kg, ip measured after 1 hr by hotplate test", "type": "functional, organism-based", "conditions": "not given", "method_in_brief": "(§5)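 BALB/c mice given 5 mg/kg i.p. in DMSO (20 µL), tested 1 h later. Rectal temperature change from basal; catalepsy by bar test (4 cm bar, 120 s cut-off); locomotion by rotarod latency to fall at 4 rpm (120 s cut-off, 3 trials); analgesia by hot plate at 54-56 °C, first paw lick or shake. n = 5-20 per group.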", "values": [{"smiles": "Cc1c(-c2ccccc2)cc(C(=O)NC2CCCCCC2)c(=O)n1Cc1ccc(F)cc1", "Activity": "inactive"}]}, {"biological_target": "Cannabinoid receptor 1 (Rattus norvegicus) (UniProt P20272)", "experiment": "Agonist activity at CB1R in Sprague-Dawley rat hippocampal synaptosomes assessed as inhibition of 4-AP evoked glutamate release at 10 uM preincubated for 8 mins followed by 4-AP addition by HPLC analysis", "type": "subcellular", "conditions": "Hippocampus, filed as agonist", "method_in_brief": "as §1", "values": [{"smiles": "CCCCC/C=C\\C/C=C\\C/C=C\\C/C=C\\CCCC(=O)NCCCl", "Activity": "Active"}]}, {"test_system": "Mus musculus", "experiment": "In vivo agonist activity at CB1R in BALB/c mouse assessed as reduction in spontaneous locomotion at 5 mg/kg, ip measured after 1 hr by rotarod test", "type": "functional, organism-based", "conditions": "not given", "method_in_brief": "as §5", "values": [{"smiles": "Cc1c(-c2ccccc2)cc(C(=O)NC2CCCCCC2)c(=O)n1Cc1ccc(F)cc1", "Activity": "inactive"}]}, {"test_system": "Mus musculus", "experiment": "In vivo agonist activity at CB1R in BALB/c mouse assessed as reduction in body temperature at 5 mg/kg, ip measured after 1 hr by tetrad test", "type": "functional, organism-based", "conditions": "not given", "method_in_brief": "as §5", "values": [{"smiles": "Cc1c(-c2ccccc2)cc(C(=O)NC2CCCCCC2)c(=O)n1Cc1ccc(F)cc1", "Activity": "inactive"}]}, {"biological_target": "T6, Fatty-acid amide hydrolase 1 (Homo sapiens, UniProt O00519)", "T6 sequence (O00519 whole entry)": "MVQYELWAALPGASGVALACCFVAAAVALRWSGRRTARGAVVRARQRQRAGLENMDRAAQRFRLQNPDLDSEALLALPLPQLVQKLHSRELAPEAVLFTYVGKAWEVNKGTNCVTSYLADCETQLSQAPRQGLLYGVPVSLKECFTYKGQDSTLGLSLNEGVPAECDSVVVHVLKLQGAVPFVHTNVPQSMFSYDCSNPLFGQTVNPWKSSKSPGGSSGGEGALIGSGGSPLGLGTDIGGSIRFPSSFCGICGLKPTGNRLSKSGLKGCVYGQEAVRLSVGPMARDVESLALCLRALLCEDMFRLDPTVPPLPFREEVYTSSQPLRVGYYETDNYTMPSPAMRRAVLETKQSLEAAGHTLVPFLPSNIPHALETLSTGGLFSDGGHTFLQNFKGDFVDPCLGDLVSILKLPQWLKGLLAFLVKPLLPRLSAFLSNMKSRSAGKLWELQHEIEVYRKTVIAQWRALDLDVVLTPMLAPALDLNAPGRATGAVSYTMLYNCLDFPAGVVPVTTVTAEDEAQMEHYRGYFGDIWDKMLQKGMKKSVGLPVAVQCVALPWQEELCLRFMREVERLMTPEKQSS", "experiment": "Inhibition of FAAH in human U937 cells using [ethanolamine-1-3H]AEA as substrate preincubated for 15 mins followed by substrate addition and measured after 15 mins by liquid scintillation spectroscopy", "type": "cell-based, U-937", "conditions": "not given", "method_in_brief": "as §3", "values": [{"smiles": "Cc1nc(OCc2ccc(F)cc2)c(C(=O)NC2CCCCCC2)cc1-c1ccc(F)cc1", "pIC50": "< 5.00"}, {"smiles": "Cc1c(-c2ccccc2)cc(C(=O)NC2CCCCCC2)c(=O)n1Cc1ccc(F)cc1", "pIC50": 6.25}]}, {"test_system": "Mus musculus", "experiment": "In vivo agonist activity at CB1R in BALB/c mouse assessed as catalpesy-like behaviour by measuring increase in immobility time at 5 mg/kg, ip measured after 1 hr by bar test", "type": "functional, organism-based", "conditions": "not given", "method_in_brief": "as §5", "values": [{"smiles": "Cc1c(-c2ccccc2)cc(C(=O)NC2CCCCCC2)c(=O)n1Cc1ccc(F)cc1", "Activity": "inactive"}]}, {"biological_target": "T1, Cannabinoid receptor 1", "experiment": "Displacement of [3H]CP55940 from recombinant human CB1R expressed in CHO cell membranes incubated for 90 mins", "set-up": "species or system Membrane", "conditions": "not given", "values": [{"smiles": "Cc1nc(OCc2ccc(F)cc2)c(C(=O)NC2CCCCCC2)cc1-c1ccc(F)cc1", "pKi": 5.34}, {"smiles": "Cc1c(-c2ccccc2)cc(C(=O)NC2CCCCCC2)c(=O)n1Cc1ccc(F)cc1", "pKi": 6.75}]}]}
